Data taken from ChEMBL document CHEMBL2407075, “Sulphonamido-quinoxalines: search for anticancer agent” (Eur J Med Chem, 2013).

Tests used:
Format in all cases: functional
[1] = system: SN12C; test: Growth inhibition of human SN12C cells assessed as cell growth at 10^-8 M after 48 hrs by sulforhodamine B assay; conditions: read-out: Activity
[2] = system: ACHN; test: Growth inhibition of human ACHN cells assessed as cell growth at 10^-7 M after 48 hrs by sulforhodamine B assay; conditions: read-out: Activity
Summary of the method: (§1)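 Five-dose NCI-60 run (0.01, 0.1, 1, 10 and 100 µM, as 10-fold dilutions from a DMSO stock made at 400× the top final level). Cells were grown in RPMI 1640 with 5% FBS and 2 mM glutamine and plated for 24 h. They were then exposed for 48 h at 37 °C and 5% CO2. TCA fixation was followed by SRB staining with A515 read-out. Percent growth was taken relative to time-zero and control plates.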

[3] = system: A498; test: Growth inhibition of human A498 cells after 48 hrs by sulforhodamine B assay; conditions: A498, 48 h; for CC50: read-out: LC50 (the source's name)
Summary of the method: (§2)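 Adherent cells in RPMI 1640 with 5% FBS and 2 mM L-glutamine were plated at 5000–40,000 cells/well and grown 24 h. Five concentrations (0.01–100 µM, DMSO stock) were added for 48 h at 37 °C. Cells were fixed with cold TCA (10% final) and stained with SRB, read at 515 nm. GI50 came from log concentration–growth curves against time-zero and control plates.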

[4] = system: OVCAR-3; test: Growth inhibition of human OVCAR3 cells assessed as cell growth at 10^-8 M after 48 hrs by sulforhodamine B assay; conditions: OVCAR-3, 48 h, read-out: Activity
[5] = system: ACHN; test: Growth inhibition of human ACHN cells assessed as cell growth at 10^-5 M after 48 hrs by sulforhodamine B assay; conditions: read-out: Activity; summary of the method: as §1
[6] = system: K562; test: Growth inhibition of human K562 cells after 48 hrs by sulforhodamine B assay; conditions: K562, 48 h; for CC50: read-out: LC50 (the source's name)
Summary of the method: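 Five-dose NCI 60 screen at 0.01, 0.1, 1, 10 and 100 µM, 48 h exposure after 24 h preincubation, in RPMI 1640 with 5% FBS and 2 mM glutamine. Fixed with TCA (10% final for adherent cells, 16% for suspension cells), stained with SRB, A515 read. Percent growth uses time-zero (Tz), control and treated plates. GI50, TGI and LC50 are read from the dose-response curves.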

[7] = system: MDA-MB-435; test: Growth inhibition of human MDA-MB-435 cells assessed as cell growth at 10^-6 M after 48 hrs by sulforhodamine B assay; conditions: MDA-MB-435, 48 h, read-out: Activity
[8] = system: SK-MEL-2; test: Growth inhibition of human SK-MEL-2 cells assessed as cell growth at 10^-4 M after 48 hrs by sulforhodamine B assay; conditions: SK-MEL-2, 48 h, read-out: Activity
[9] = system: HL-60(TB); test: Growth inhibition of human HL-60(TB) cells assessed as cell growth at 10^-5 M after 48 hrs by sulforhodamine B assay; conditions: HL-60, 48 h, read-out: Activity
Summary of the method: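 HL-60(TB) suspension cells were treated 48 h at 37 °C within the five-dose series (0.01–100 µM), fixed with 16% final TCA and SRB-stained, read at 515 nm. Percentage growth at each concentration = (Ti−Tz)/(C−Tz)×100, or (Ti−Tz)/Tz×100 when Ti<Tz, with time-zero (Tz) and untreated control (C) plates.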

[10] = Growth inhibition of human Hs 578T cells assessed as cell growth at 10^-6 M after 48 hrs by sulforhodamine B assay; conditions: read-out: Activity
Summary of the method: (§3)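 Five-dose screen at NCI. Cells in RPMI 1640 with 5% FBS and 2 mM L-glutamine, seeded at 5000–40,000 cells/well and grown 24 h at 37 °C, 5% CO2 before dosing, with time-zero plates TCA-fixed. Drug diluted from DMSO stock to 0.01, 0.1, 1, 10 and 100 µM final, 48 h. Cells fixed with cold TCA (10% final), stained with 0.4% SRB and read at 515 nm. Percent growth from Tz, control and test absorbances; GI50, TGI and LC50 from dose-response curves.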

[11] = system: ACHN; test: Growth inhibition of human ACHN cells assessed as cell growth at 10^-4 M after 48 hrs by sulforhodamine B assay; conditions: read-out: Activity; summary of the method: as §1
[12] = system: BT-549; test: Growth inhibition of human BT549 cells assessed as cell growth at 10^-7 M after 48 hrs by sulforhodamine B assay; conditions: BT-549, 48 h, read-out: Activity; summary of the method: as §1
[13] = system: NCI-H522; test: Growth inhibition of human NCI-H522 cells assessed as cell growth at 10^-4 M after 48 hrs by sulforhodamine B assay; conditions: NCI-H522, 48 h, read-out: Activity
[14] = system: SK-MEL-5; test: Growth inhibition of human SK-MEL-5 cells assessed as cell growth at 10^-4 M after 48 hrs by sulforhodamine B assay; conditions: SK-MEL-5, 48 h, read-out: Activity
[15] = system: RXF 393; test: Growth inhibition of human RXF393 cells after 48 hrs by sulforhodamine B assay; conditions: RXF 393, 48 h; for CC50: read-out: LC50 (the source's name); summary of the method: as §2
[16] = Growth inhibition of human Hs 578T cells assessed as cell growth at 10^-5 M after 48 hrs by sulforhodamine B assay; conditions: read-out: Activity; summary of the method: as §3
[17] = Growth inhibition of human HCC2998 cells assessed as cell growth at 10^-7 M after 48 hrs by sulforhodamine B assay; conditions: HCC 2998, 48 h, read-out: Activity; summary of the method: as §3
[18] = system: NCI-H23; test: Growth inhibition of human NCI-H23 cells assessed as cell growth at 10^-8 M after 48 hrs by sulforhodamine B assay; conditions: NCI-H23, 48 h, read-out: Activity
[19] = system: OVCAR-3; test: Growth inhibition of human OVCAR3 cells assessed as cell growth at 10^-5 M after 48 hrs by sulforhodamine B assay; conditions: OVCAR-3, 48 h, read-out: Activity
[20] = system: UO-31; test: Growth inhibition of human UO31 cells assessed as cell growth at 10^-4 M after 48 hrs by sulforhodamine B assay; conditions: UO-31, 48 h, read-out: Activity
[21] = system: NCI-H226; test: Growth inhibition of human NCI-H226 cells assessed as cell growth at 10^-4 M after 48 hrs by sulforhodamine B assay; conditions: NCI-H226, 48 h, read-out: Activity
[22] = system: RPMI-8226; test: Growth inhibition of human RPMI8226 cells assessed as cell growth at 10^-8 M after 48 hrs by sulforhodamine B assay; conditions: RPMI-8226, 48 h, read-out: Activity
[23] = system: SF-295; test: Growth inhibition of human SF295 cells assessed as cell growth at 10^-8 M after 48 hrs by sulforhodamine B assay; conditions: SF-295, 48 h, read-out: Activity
[24] = system: COLO 205; test: Growth inhibition of human COLO205 cells assessed as cell growth at 10^-4 M after 48 hrs by sulforhodamine B assay; conditions: COLO 205, 48 h, read-out: Activity; summary of the method: as §1
[25] = system: NCI-H23; test: Growth inhibition of human NCI-H23 cells assessed as cell growth at 10^-6 M after 48 hrs by sulforhodamine B assay; conditions: NCI-H23, 48 h, read-out: Activity
[26] = system: SK-MEL-5; test: Growth inhibition of human SK-MEL-5 cells after 48 hrs by sulforhodamine B assay; conditions: SK-MEL-5, 48 h
[27] = system: MDA-MB-231; test: Growth inhibition of human MDA-MB-231 cells after 48 hrs by sulforhodamine B assay; conditions: MDA-MB-231, 48 h

Row | SMILES | growth at 0.01 µM [1] | growth at 0.1 µM [2] | CC50 [3] | growth at 0.01 µM [4] | growth at 10 µM [5] | TGI [6] | CC50 [6] | growth at 1 µM [7] | growth at 10 µM [9] | growth at 1 µM [10] | growth at 100 µM [11] | growth at 0.1 µM [12] | growth at 100 µM [13] | growth at 100 µM [14] | CC50 [15] | growth at 10 µM [16] | growth at 0.1 µM [17] | growth at 0.01 µM [18] | growth at 10 µM [19] | growth at 100 µM [20] | also measured
1 | O=S(=O)(Nc1ccc(Cl)cc1)c1ccc2nc(-c3ccccc3)c(-c3ccccc3)nc2c1 | 95% | 95% | > 100 µM | 100% | 6% | > 100 µM | > 100 µM | 92% | -32% | 76% | 76% | 81% | 67% | 52% | > 100 µM | 3% | 99% | 97% | -41% | 75% | growth at 100 µM [8]: 69%; growth at 100 µM [21]: 73%; growth at 0.01 µM [22]: 103%; growth at 0.01 µM [23]: 92%; growth at 100 µM [24]: 73%; growth at 1 µM [25]: 85%
2 | O=S(=O)(Nc1ccccn1)c1ccc2nc(-c3ccccc3)c(-c3ccccc3)nc2c1 | 95% | 98% | > 100 µM | 92% | 6% | > 100 µM | > 100 µM | 91% | -30% | 65% | 62% | 81% | 31% | 41% | > 100 µM | -11% | 100% | 95% | -32% | 59% | GI50 [3]: 1.67 µM; GI50 [6]: 2.72 µM; GI50 [15]: 2.14 µM; GI50 [26]: 1.46 µM; growth at 100 µM [21]: 70%; growth at 0.01 µM [22]: 108%; GI50 [27]: 1.82 µM; growth at 0.01 µM [23]: 86%; growth at 100 µM [24]: 57%; growth at 1 µM [25]: 79%
